Key:
[1] = molecular target: T1, Metabotropic glutamate receptor 1 (Homo sapiens, UniProt Q13255); test: Positive allosteric modulation of human mGlu1 receptor at 10 uM by cell based calcium mobilization relative to glutamate; type: functional
Procedure, shortened: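 Calcium mobilization assay at mGlu1, tested at a single point of 10 μM; response given as % Glu Max.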
Target sequence in this assay (Q13255 19-1194 limits assumed): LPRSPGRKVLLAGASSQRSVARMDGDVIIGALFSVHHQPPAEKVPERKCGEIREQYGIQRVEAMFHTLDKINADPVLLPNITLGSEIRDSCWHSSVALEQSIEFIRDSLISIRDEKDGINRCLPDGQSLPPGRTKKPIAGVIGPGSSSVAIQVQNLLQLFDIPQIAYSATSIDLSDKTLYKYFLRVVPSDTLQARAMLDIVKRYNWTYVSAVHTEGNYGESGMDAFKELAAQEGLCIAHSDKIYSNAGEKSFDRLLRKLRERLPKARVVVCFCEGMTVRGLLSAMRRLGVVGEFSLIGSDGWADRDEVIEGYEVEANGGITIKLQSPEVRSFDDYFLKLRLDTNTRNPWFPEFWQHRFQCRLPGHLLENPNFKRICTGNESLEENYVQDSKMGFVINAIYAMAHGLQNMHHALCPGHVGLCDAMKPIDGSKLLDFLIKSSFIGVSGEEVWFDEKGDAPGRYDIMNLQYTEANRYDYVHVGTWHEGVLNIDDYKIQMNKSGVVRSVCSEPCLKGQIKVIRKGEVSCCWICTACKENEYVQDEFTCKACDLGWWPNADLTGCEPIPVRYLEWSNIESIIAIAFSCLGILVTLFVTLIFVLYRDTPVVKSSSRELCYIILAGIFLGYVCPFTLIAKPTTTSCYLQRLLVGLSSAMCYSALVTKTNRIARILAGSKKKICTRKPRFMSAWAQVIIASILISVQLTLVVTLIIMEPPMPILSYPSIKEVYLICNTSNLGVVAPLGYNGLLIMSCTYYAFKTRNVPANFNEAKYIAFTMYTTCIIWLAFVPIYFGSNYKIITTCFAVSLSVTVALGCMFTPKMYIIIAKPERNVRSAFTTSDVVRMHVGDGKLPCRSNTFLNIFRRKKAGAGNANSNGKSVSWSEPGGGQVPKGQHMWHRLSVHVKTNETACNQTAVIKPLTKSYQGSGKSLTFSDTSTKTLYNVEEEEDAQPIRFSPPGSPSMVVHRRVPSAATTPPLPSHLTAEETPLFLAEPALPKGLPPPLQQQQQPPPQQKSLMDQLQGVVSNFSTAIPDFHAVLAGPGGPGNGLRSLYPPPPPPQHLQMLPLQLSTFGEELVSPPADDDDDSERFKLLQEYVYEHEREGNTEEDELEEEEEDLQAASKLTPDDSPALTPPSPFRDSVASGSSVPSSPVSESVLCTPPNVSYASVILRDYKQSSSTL

[2] = molecular target: T1, Metabotropic glutamate receptor 1; test: Positive allosteric modulation of human mGlu1 receptor by cell based calcium mobilization; type: functional
Procedure, shortened: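 Calcium mobilization assay at mGlu1; EC50 and % Glu Max taken as the average of three independent experiments, each run in triplicate.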
Target sequence in this assay (Q13255 whole entry): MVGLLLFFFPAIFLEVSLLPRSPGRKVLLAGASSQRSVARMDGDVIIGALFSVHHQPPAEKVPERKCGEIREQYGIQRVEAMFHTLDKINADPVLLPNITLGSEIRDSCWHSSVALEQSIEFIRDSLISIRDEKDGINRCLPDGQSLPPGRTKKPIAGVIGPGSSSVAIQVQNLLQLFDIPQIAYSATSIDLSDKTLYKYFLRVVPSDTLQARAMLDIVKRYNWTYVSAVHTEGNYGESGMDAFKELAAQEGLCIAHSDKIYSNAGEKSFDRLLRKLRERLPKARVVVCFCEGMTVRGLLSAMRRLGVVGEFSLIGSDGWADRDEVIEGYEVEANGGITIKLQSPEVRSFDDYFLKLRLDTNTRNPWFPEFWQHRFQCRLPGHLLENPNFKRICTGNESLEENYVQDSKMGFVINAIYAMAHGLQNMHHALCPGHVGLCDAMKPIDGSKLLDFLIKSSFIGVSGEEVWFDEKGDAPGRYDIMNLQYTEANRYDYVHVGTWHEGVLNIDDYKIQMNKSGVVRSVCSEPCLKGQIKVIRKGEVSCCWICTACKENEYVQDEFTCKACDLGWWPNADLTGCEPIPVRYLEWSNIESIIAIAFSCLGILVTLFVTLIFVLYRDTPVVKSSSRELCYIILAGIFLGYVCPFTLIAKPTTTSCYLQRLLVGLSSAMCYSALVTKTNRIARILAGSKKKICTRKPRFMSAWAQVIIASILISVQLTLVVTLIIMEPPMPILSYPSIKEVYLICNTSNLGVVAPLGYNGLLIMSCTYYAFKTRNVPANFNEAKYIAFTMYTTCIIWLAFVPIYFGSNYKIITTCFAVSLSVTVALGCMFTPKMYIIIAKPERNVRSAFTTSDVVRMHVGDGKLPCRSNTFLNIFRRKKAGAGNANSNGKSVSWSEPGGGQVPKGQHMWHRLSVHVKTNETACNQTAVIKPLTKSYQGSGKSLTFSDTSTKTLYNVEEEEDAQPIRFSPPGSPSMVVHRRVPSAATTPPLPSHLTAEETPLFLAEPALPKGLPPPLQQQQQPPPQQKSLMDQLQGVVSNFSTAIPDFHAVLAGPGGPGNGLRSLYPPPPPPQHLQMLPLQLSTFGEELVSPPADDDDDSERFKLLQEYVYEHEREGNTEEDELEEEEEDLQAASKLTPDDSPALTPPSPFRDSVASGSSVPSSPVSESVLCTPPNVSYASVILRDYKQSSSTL

Homo sapiens = species on record: Homo sapiens; test: Selectivity ratio of EC50 for human mGlu4 receptor to EC50 for human mGlu1 receptor
[3] = molecular target: T2, Metabotropic glutamate receptor 4 (Homo sapiens, UniProt Q14833); test: Positive allosteric modulation of human mGlu4 receptor by cell based calcium mobilization; type: functional
[4] = molecular target: T2, Metabotropic glutamate receptor 4; test: Positive allosteric modulation of human mGlu4 receptor assessed as glutamate-induced calcium mobilization at 10 uM by cell based assay relative to PHCCC; type: functional

T2 sequence (Q14833 whole entry): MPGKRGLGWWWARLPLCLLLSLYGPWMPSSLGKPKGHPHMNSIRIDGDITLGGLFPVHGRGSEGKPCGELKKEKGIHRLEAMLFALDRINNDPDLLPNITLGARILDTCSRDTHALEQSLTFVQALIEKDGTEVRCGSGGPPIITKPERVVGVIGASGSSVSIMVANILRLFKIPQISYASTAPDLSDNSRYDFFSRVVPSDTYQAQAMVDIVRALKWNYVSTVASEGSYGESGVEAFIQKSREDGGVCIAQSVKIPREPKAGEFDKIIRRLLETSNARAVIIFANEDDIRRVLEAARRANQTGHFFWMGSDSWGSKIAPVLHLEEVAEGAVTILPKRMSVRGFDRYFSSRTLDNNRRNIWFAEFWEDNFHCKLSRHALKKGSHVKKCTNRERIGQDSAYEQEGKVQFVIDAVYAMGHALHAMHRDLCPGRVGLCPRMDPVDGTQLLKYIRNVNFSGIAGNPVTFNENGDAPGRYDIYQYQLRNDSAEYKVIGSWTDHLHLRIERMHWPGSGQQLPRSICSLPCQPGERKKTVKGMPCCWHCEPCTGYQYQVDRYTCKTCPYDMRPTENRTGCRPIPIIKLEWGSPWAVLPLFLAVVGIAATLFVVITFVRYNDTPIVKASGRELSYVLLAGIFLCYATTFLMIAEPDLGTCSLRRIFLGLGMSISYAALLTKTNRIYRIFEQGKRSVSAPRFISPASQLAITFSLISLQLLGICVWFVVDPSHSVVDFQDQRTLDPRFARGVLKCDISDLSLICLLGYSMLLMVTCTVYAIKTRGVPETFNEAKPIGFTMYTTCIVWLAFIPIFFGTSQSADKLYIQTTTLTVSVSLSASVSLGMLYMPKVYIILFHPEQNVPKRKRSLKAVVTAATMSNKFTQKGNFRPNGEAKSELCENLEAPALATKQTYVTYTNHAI

Cc1ocnc1C(=O)Nc1ccc(N2C(=O)c3cccc(Cl)c3C2=O)cc1F
%max [1]: 27%

Cc1cccc2c1C(=O)N(c1ccc(NC(=O)c3ncoc3C)c(F)c1)C2=O
%max [1]: 20%

Cc1ccc2c(c1)C(=O)N(c1ccc(NC(=O)c3nccn3C)cc1Cl)C2=O
EC50 ([2]; read-out: EC50): 0.254 µM
Ratio EC50 (Homo sapiens): 2.4
EC50 [3]: 0.602 µM
%max [4]: 124%
%max [1]: 108%

Cc1ncoc1C(=O)Nc1ccc(N2C(=O)c3ccccc3C2=O)c(Cl)c1
EC50 ([2]; read-out: EC50): > 10 µM

Cc1ocnc1C(=O)Nc1ccc(N2C(=O)c3cccc(Cl)c3C2=O)c(Cl)c1
EC50 ([2]; read-out: EC50): 1.29 µM
EC50 ([2]; read-out: pEC50 (converted)): 1.32 µM
Ratio EC50 (Homo sapiens): 0.7
EC50 [3]: 0.983 µM
%max [4]: 24%
%max [1]: 112%

CN1CCC[C@@H]1C(=O)Nc1ccc(N2C(=O)c3ccccc3C2=O)c(Cl)c1
EC50 ([2]; read-out: EC50): > 10 µM

Cc1ocnc1C(=O)Nc1ccc(N2C(=O)c3ccccc3C2=O)c(Cl)c1
EC50 ([2]; read-out: EC50): 1.47 µM
%max [1]: 100%

Cc1scnc1C(=O)Nc1ccc(N2C(=O)c3ccc(F)cc3C2=O)c(Cl)c1
EC50 ([2]; read-out: EC50): 0.063 µM
Ratio EC50 (Homo sapiens): 4.9
EC50 [3]: 0.306 µM
%max [4]: 52%
%max [1]: 98%

Cc1cccc2c1C(=O)N(c1ccc(NC(=O)c3nccn3C)cc1Cl)C2=O
EC50 ([2]; read-out: EC50): > 10 µM
EC50 [3]: 0.506 µM
%max [4]: 32%
%max [1]: 30%

Cn1ccnc1C(=O)Nc1ccc(N2C(=O)c3ccc(F)cc3C2=O)c(Cl)c1
EC50 ([2]; read-out: EC50): 0.673 µM
Ratio EC50 (Homo sapiens): 1.5
EC50 [3]: 1.07 µM
%max [4]: 63%
%max [1]: 87%

Cc1cn[nH]c1C(=O)Nc1ccc(N2C(=O)c3cccc(C)c3C2=O)c(Cl)c1
EC50 ([2]; read-out: EC50): 4.94 µM
EC50 [3]: > 10 µM
%max [1]: 110%

Cc1scnc1C(=O)Nc1ccc(N2C(=O)c3ccc(Cl)cc3C2=O)cc1F
%max [1]: 40%

Cc1[nH]ccc1C(=O)Nc1ccc(N2C(=O)c3ccccc3C2=O)c(Cl)c1
EC50 ([2]; read-out: EC50): > 10 µM

Cc1scnc1C(=O)Nc1ccc(N2C(=O)c3ccc(Cl)cc3C2=O)c(Cl)c1
EC50 ([2]; read-out: EC50): 0.051 µM
Ratio EC50 (Homo sapiens): 39.1
EC50 [3]: 1.98 µM
%max [4]: 169%
%max [1]: 91%

CN1CCC[C@H]1C(=O)Nc1ccc(N2C(=O)c3ccccc3C2=O)c(Cl)c1
EC50 ([2]; read-out: EC50): > 10 µM

Cc1ocnc1C(=O)Nc1ccc(N2C(=O)c3cccnc3C2=O)c(Cl)c1
EC50 ([2]; read-out: EC50): 1.7 µM
Ratio EC50 (Homo sapiens): > 5.9
EC50 [3]: 2.53 µM
%max [4]: 45%
%max [1]: 91%

Cc1cn[nH]c1C(=O)Nc1ccc(N2C(=O)c3ccc(Cl)cc3C2=O)c(Cl)c1
EC50 ([2]; read-out: EC50): 0.855 µM
Ratio EC50 (Homo sapiens): 3.9
EC50 [3]: 3.38 µM
%max [4]: 117%
%max [1]: 113%

Cc1sccc1C(=O)Nc1ccc(N2C(=O)c3ccccc3C2=O)c(Cl)c1
EC50 ([2]; read-out: EC50): 1.51 µM
%max [1]: 105%

Cn1ccnc1C(=O)Nc1ccc(N2C(=O)c3ccccc3C2=O)c(Cl)c1
EC50 ([2]; read-out: EC50): 0.374 µM
EC50 ([2]; read-out: pEC50 (converted)): 0.355 µM
%max [1]: 59%

Cc1ccsc1C(=O)Nc1ccc(N2C(=O)c3ccccc3C2=O)c(Cl)c1
EC50 ([2]; read-out: EC50): 1.89 µM
%max [1]: 105%

Cc1ocnc1C(=O)Nc1ccc(N2C(=O)c3ccc(F)cc3C2=O)cc1F
%max [1]: 16%

Cc1cn[nH]c1C(=O)Nc1ccc(N2C(=O)c3cccc(Cl)c3C2=O)c(Cl)c1
EC50 ([2]; read-out: EC50): > 10 µM
EC50 [3]: > 10 µM
%max [1]: 94%

Cc1cn[nH]c1C(=O)Nc1ccc(N2C(=O)c3ccccc3C2=O)c(Cl)c1
EC50 ([2]; read-out: EC50): 1.24 µM
%max [1]: 107%

Cc1ncsc1C(=O)Nc1ccc(N2C(=O)c3ccccc3C2=O)c(Cl)c1
EC50 ([2]; read-out: EC50): > 10 µM

Cn1ccnc1C(=O)Nc1ccc(N2C(=O)c3cccc(F)c3C2=O)c(Cl)c1
EC50 ([2]; read-out: EC50): > 10 µM
EC50 [3]: 1.09 µM
%max [4]: 42%
%max [1]: 43%

Cc1scnc1C(=O)Nc1ccc(N2C(=O)c3cccc(F)c3C2=O)cc1F
%max [1]: 43%

Cc1ccc2c(c1)C(=O)N(c1ccc(NC(=O)c3ncsc3C)c(F)c1)C2=O
%max [1]: 36%

Cc1cccc2c1C(=O)N(c1ccc(NC(=O)c3ncoc3C)cc1Cl)C2=O
EC50 ([2]; read-out: EC50): 0.469 µM
EC50 ([2]; read-out: pEC50 (converted)): 0.479 µM
Ratio EC50 (Homo sapiens): 0.9
EC50 [3]: 0.519 µM
%max [4]: 39%
%max [1]: 91%

Cn1ccnc1C(=O)Nc1ccc(N2C(=O)c3cccnc3C2=O)c(Cl)c1
EC50 ([2]; read-out: EC50): > 10 µM
EC50 [3]: > 10 µM
%max [1]: 44%

Cc1ocnc1C(=O)Nc1ccc(N2C(=O)c3cccc(F)c3C2=O)c(Cl)c1
EC50 ([2]; read-out: EC50): 0.241 µM
EC50 ([2]; read-out: pEC50 (converted)): 1.7 µM
Ratio EC50 (Homo sapiens): 1.7
EC50 [3]: > 10 µM
%max [1]: 98%

Cc1ccc2c(c1)C(=O)N(c1ccc(NC(=O)c3ncsc3C)cc1Cl)C2=O
EC50 ([2]; read-out: EC50): 0.022 µM
Ratio EC50 (Homo sapiens): 51.1
EC50 [3]: 1.12 µM
%max [4]: 161%
%max [1]: 86%

Cc1ccc2c(c1)C(=O)N(c1ccc(NC(=O)c3ncoc3C)cc1Cl)C2=O
EC50 ([2]; read-out: EC50): 0.041 µM
Ratio EC50 (Homo sapiens): 4.8
EC50 [3]: 0.198 µM
%max [4]: 75%
%max [1]: 98%

Cc1ocnc1C(=O)Nc1ccc(N2C(=O)c3ccccc3C2=O)cc1F
%max [1]: 18%

Cc1cccc2c1C(=O)N(c1ccc(NC(=O)c3ncsc3C)cc1Cl)C2=O
EC50 ([2]; read-out: EC50): 0.232 µM
Ratio EC50 (Homo sapiens): 6.1
EC50 [3]: 1.41 µM
%max [4]: 75%
%max [1]: 104%

Cc1scnc1C(=O)Nc1ccc(N2C(=O)c3ccccc3C2=O)c(Cl)c1
EC50 ([2]; read-out: EC50): 0.056 µM
EC50 ([2]; read-out: pEC50 (converted)): 0.0589 µM
%max [1]: 96%

Cc1ccc2c(c1)C(=O)N(c1ccc(NC(=O)c3[nH]ncc3C)cc1Cl)C2=O
EC50 ([2]; read-out: EC50): 0.557 µM
Ratio EC50 (Homo sapiens): 4.9
EC50 [3]: 2.75 µM
%max [4]: 133%
%max [1]: 106%

Cn1ccnc1C(=O)Nc1ccc(N2C(=O)c3ccc(Cl)cc3C2=O)c(Cl)c1
EC50 ([2]; read-out: EC50): 0.265 µM
Ratio EC50 (Homo sapiens): 5.9
EC50 [3]: 1.57 µM
%max [4]: 145%
%max [1]: 103%

Cc1ocnc1C(=O)Nc1ccc(N2C(=O)c3ccc(F)cc3C2=O)c(Cl)c1
EC50 ([2]; read-out: EC50): 0.141 µM
Ratio EC50 (Homo sapiens): 4.6
EC50 [3]: 0.642 µM
%max [4]: 36%
%max [1]: 93%

Cc1cn[nH]c1C(=O)Nc1ccc(N2C(=O)c3cccc(F)c3C2=O)c(Cl)c1
EC50 ([2]; read-out: EC50): 0.599 µM
EC50 ([2]; read-out: pEC50 (converted)): 0.0224 µM
EC50 [3]: > 10 µM
%max [1]: 83%

Cc1scnc1C(=O)Nc1ccc(N2C(=O)c3ccc(F)cc3C2=O)cc1F
%max [1]: 45%

Cc1cn[nH]c1C(=O)Nc1ccc(N2C(=O)c3cccnc3C2=O)c(Cl)c1
EC50 ([2]; read-out: EC50): > 10 µM
EC50 [3]: > 10 µM
%max [4]: 27%
%max [1]: 37%

Cc1ocnc1C(=O)Nc1ccc(N2C(=O)c3ccc(Cl)cc3C2=O)cc1F
%max [1]: 25%

Cc1ocnc1C(=O)Nc1ccc(N2C(=O)c3ccc(Cl)cc3C2=O)c(Cl)c1
EC50 ([2]; read-out: EC50): 0.054 µM
Ratio EC50 (Homo sapiens): 7.4
EC50 [3]: 0.405 µM
%max [4]: 67%
%max [1]: 104%

Cn1cccc1C(=O)Nc1ccc(N2C(=O)c3ccccc3C2=O)c(Cl)c1
EC50 ([2]; read-out: EC50): 5.26 µM
%max [1]: 95%

Cc1cc[nH]c1C(=O)Nc1ccc(N2C(=O)c3ccccc3C2=O)c(Cl)c1
EC50 ([2]; read-out: EC50): 3.42 µM
EC50 ([2]; read-out: pEC50 (converted)): 3.47 µM
%max [1]: 95%

Cc1scnc1C(=O)Nc1ccc(N2C(=O)c3cccnc3C2=O)c(Cl)c1
EC50 ([2]; read-out: EC50): 0.191 µM
EC50 [3]: > 10 µM
%max [1]: 98%

Cc1ocnc1C(=O)Nc1ccc(N2C(=O)c3cccc(F)c3C2=O)cc1F
%max [1]: 36%

Cc1scnc1C(=O)Nc1ccc(N2C(=O)c3cccc(F)c3C2=O)c(Cl)c1
EC50 ([2]; read-out: EC50): 0.187 µM
Ratio EC50 (Homo sapiens): 2.5
EC50 [3]: 0.474 µM
%max [4]: 52%
%max [1]: 111%

Cc1scnc1C(=O)Nc1ccc(N2C(=O)c3cccnc3C2=O)cc1F
%max [1]: 42%

Cn1ccnc1C(=O)Nc1ccc(N2C(=O)c3cccc(Cl)c3C2=O)c(Cl)c1
EC50 ([2]; read-out: EC50): > 10 µM
EC50 [3]: > 10 µM
%max [4]: 30%
%max [1]: 30%

Cc1scnc1C(=O)Nc1ccc(N2C(=O)c3ccccc3C2=O)cc1F
%max [1]: 45%

Cc1scnc1C(=O)Nc1ccc(N2C(=O)c3cccc(Cl)c3C2=O)c(Cl)c1
EC50 ([2]; read-out: EC50): 1.37 µM
EC50 [3]: > 10 µM
%max [4]: 59%
%max [1]: 121%

Cc1scnc1C(=O)Nc1ccc(N2C(=O)c3cccc(Cl)c3C2=O)cc1F
%max [1]: 22%

Cc1cccc2c1C(=O)N(c1ccc(NC(=O)c3ncsc3C)c(F)c1)C2=O
%max [1]: 17%

Cc1ccc2c(c1)C(=O)N(c1ccc(NC(=O)c3ncoc3C)c(F)c1)C2=O
%max [1]: 14%

Cc1ocnc1C(=O)Nc1ccc(N2C(=O)c3cccnc3C2=O)cc1F
%max [1]: 9%

Cc1cn[nH]c1C(=O)Nc1ccc(N2C(=O)c3ccc(F)cc3C2=O)c(Cl)c1
EC50 ([2]; read-out: EC50): 0.632 µM
Ratio EC50 (Homo sapiens): 9.8
EC50 [3]: 6.2 µM
%max [4]: 59%
%max [1]: 106%
